The source made the active and inactive calls. The rule behind the calls is not given here.

As a reminder, the IC50 is the concentration that inhibits the measured activity by half. High values mean lower potency, low ones higher potency.

Assay [1] relates to Acanthamoeba castellanii. The assay can be described thus: Antimicrobial activity against Acanthamoeba castellanii assessed as growth inhibition at 10 ug/ml upto 3 days by hemocytometer. The format is functional, organism-based. The gist of the method:
(§1)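 Amoebae maintained at 30°C on E. coli lawns on nonnutrient agar, then axenic at 37°C in SCGYEM. Seeded day 0 at 2 × 10^5 cells/ml in SCGYEM with or without endocannabinoid, added in ethanol (0.05% final); vehicle controls contained ethanol. Tubes incubated slanted at 37°C; cell concentration counted daily by hemocytometer through day 3.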

Assay [2] has as its system Acanthamoeba castellanii. The assay can be described thus: Antimicrobial activity against Acanthamoeba castellanii assessed as growth inhibition at 2 ug/ml after 3 days by hemocytometer. The format is functional, organism-based. The gist of the method: as §1
Assay [3] concerns Willaertia magna. The assay can be described thus: Antimicrobial activity against Willaertia magna c2c Maky ATCC PTA-7824 assessed as decrease in viable cell concentration at 20 ug/ml after 3 days by hemocytometer. The format is functional. The gist of the method:
as §1

Assay [4] has as its system Hartmannella vermiformis. The assay can be described thus: Antimicrobial activity against Hartmannella vermiformis after 3 days by hemocytometer. The format is functional. The note with it: Vermamoeba vermiformis, 72 h. A digest of the protocol: as §1
In assay [5] the test system is Hartmannella vermiformis. The assay can be described thus: Antimicrobial activity against Hartmannella vermiformis assessed as growth inhibition at 10 ug/ml upto 3 days by hemocytometer. The format is functional. The note with it: Vermamoeba vermiformis. The gist of the method:
as §1

Assay [6] relates to Willaertia magna. Nature of the assay: Antimicrobial activity against Willaertia magna c2c Maky ATCC PTA-7824 assessed as growth inhibition at 2 ug/ml after 3 days by hemocytometer. The format is functional. The gist of the method: as §1
For assay [7], the system named is Acanthamoeba castellanii. The assay can be described thus: Antimicrobial activity against Acanthamoeba castellanii assessed as growth inhibition at 10 ug/ml after 3 days by hemocytometer relative to control. The format is functional. The note with it: 72 h. The gist of the method: as §1
For assay [8], the system named is Acanthamoeba castellanii. Nature of the assay: Antimicrobial activity against Acanthamoeba castellanii assessed as decrease in viable cell concentration at 20 ug/ml after 3 days by hemocytometer. The format is functional, organism-based. The gist of the method: as §1
The subject of assay [9] is Willaertia magna. The assay can be described thus: Antimicrobial activity against Willaertia magna c2c Maky ATCC PTA-7824 after 3 days by hemocytometer. The format is functional. The note with it: c2c Maky ATCC PTA-7824, 72 h. The gist of the method: as §1
Assay [10] deals with Hartmannella vermiformis. The assay can be described thus: Antimicrobial activity against Hartmannella vermiformis assessed as growth inhibition at 2 ug/ml after 3 days by hemocytometer. The format is functional. The following applies: Vermamoeba vermiformis. A digest of the protocol: as §1
The test system of assay [11] is Hartmannella vermiformis. Nature of the assay: Antimicrobial activity against Hartmannella vermiformis assessed as growth inhibition at 5 ug/ml after 3 days by hemocytometer. The format is functional. The note with it: Vermamoeba vermiformis. A digest of the protocol:
as §1

Assay [12] deals with Hartmannella vermiformis. Nature of the assay: Antimicrobial activity against Hartmannella vermiformis assessed as decrease in viable cell concentration at 20 ug/ml after 3 days by hemocytometer. The format is functional. The note with it: Vermamoeba vermiformis. The gist of the method:
as §1

For assay [13], the system named is Acanthamoeba castellanii. Nature of the assay: Antimicrobial activity against Acanthamoeba castellanii assessed as growth inhibition at 5 ug/ml after 3 days by hemocytometer. The format is functional, organism-based. The gist of the method:
as §1

Assay [14] deals with Acanthamoeba castellanii. Nature of the assay: Antimicrobial activity against Acanthamoeba castellanii after 3 days by hemocytometer. The format is functional, organism-based. The note with it: 72 h. The gist of the method: as §1
The subject of assay [15] is Willaertia magna. Nature of the assay: Antimicrobial activity against Willaertia magna c2c Maky ATCC PTA-7824 assessed as growth inhibition at 5 ug/ml after 3 days by hemocytometer. The format is functional. A digest of the protocol: as §1
In assay [16] the test system is Willaertia magna. The assay can be described thus: Antimicrobial activity against Willaertia magna c2c Maky ATCC PTA-7824 assessed as growth inhibition at 10 ug/ml upto 3 days by hemocytometer. The format is functional. The gist of the method:
as §1

For assay [17], the system named is Willaertia magna. Nature of the assay: Antimicrobial activity against Willaertia magna c2c Maky ATCC PTA-7824 assessed as growth inhibition at 10 ug/ml after 3 days by hemocytometer relative to control. The format is functional. The note with it: c2c Maky ATCC PTA-7824, 72 h, read-out: INH. The gist of the method: as §1
Assay [18] deals with Hartmannella vermiformis. The assay can be described thus: Antimicrobial activity against Hartmannella vermiformis assessed as growth inhibition at 10 ug/ml after 3 days by hemocytometer relative to control. The format is functional. The note with it: Vermamoeba vermiformis, 72 h, read-out: INH. The gist of the method: as §1

For `CCCCC/C=C\C/C=C\C/C=C\C/C=C\CCCC(=O)NCCO` [ANANDAMIDE], the inhibition result in the assay with Acanthamoeba castellanii [1], with Acanthamoeba castellanii [2], in the assay on Willaertia magna [3], in the assay with Hartmannella vermiformis [5], with Willaertia magna [6] and in the assay with Acanthamoeba castellanii [8] was “Active” throughout. Besides, the inhibition entry in the assay with Hartmannella vermiformis [10], with Hartmannella vermiformis [11], in the assay with Hartmannella vermiformis [12], with Acanthamoeba castellanii [13], in the assay with Willaertia magna [15] and in the assay on Willaertia magna [16] was “Active” throughout. Also, the IC50 was 14 µM with Hartmannella vermiformis [4], 20 µM with Willaertia magna [9] and 17 µM in the assay on Acanthamoeba castellanii [14]. The inhibition at 10 µg/mL turned out to be 68% in the assay on Acanthamoeba castellanii [7], 58% with Willaertia magna [17] and 96% in the assay with Hartmannella vermiformis [18].

The values above are taken from ChEMBL document CHEMBL1629697, “Endocannabinoids inhibit the growth of free-living amoebae” (Antimicrob Agents Chemother, 2010).
